Consider 17 compounds from PubChem BioAssay.

Unmarked numbers belong to inactive results.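 Rule for the calls: active = growth inhibition above 25% in both replicates, a cutoff set 3 SD above the mean; inconclusive = above 25% in only one replicate; inactive = the rest.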

This assay in a line: S. cerevisiae growth inhibition in permissive medium (OD615), pilot counter-assay for S. cerevisiae lifespan shortening project, permissive growth control (AID 705). Conditions: OD615, 24 h, at 10 µM, stronger effect = higher value. The method, boiled down: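 Timing: 24 h exposure, 30 °C / Material: Saccharomyces cerevisiae strain carrying genetically modified DeaD replicative-lifespan system / Signal: OD at 615 nm / Compound: 10 µM single dose, 0.25% DMSO / Medium: SC raffinose/galactose permissive medium / Evaluation: reduction in yeast growth (OD615)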
Consider `C=CCOC(=O)C1=C(C)NC(=O)NC1/C=C/c1ccccc1` (configuration not stated), for which the growth inhibition was -5.98%.

Take `Cc1nnc(NC(=O)CSc2nnc(Cc3cccn3C)n2-c2ccccc2)s1`: the growth inhibition was 10.8%. Then `COc1ccc(-n2nnc3c(=O)n(CC(=O)OCc4ccccc4)cnc32)cc1`, with 0.92%. Then `Cc1ccc(C(C(=O)NC2CCCC2)N2CCCCC2)cc1` (configuration not stated), with -2.54%. In the case of `COc1ccc(OC)c2sc(NC(=O)c3ccc(Br)s3)nc12` it was -1.73%; in that of `COc1ccc(NC(=O)N(Cc2cccnc2)Cc2ccccc2Cl)c(OC)c1`, 0.09%; in that of `O=C(O)c1cc(Cl)c(Cl)cc1C(=O)N1CCOCC1`, -26.1%. Consider `Cc1nnc(NC(=O)CSc2nnc(CNC(=O)c3ccccc3)n2-c2ccccc2)s1`, for which the growth inhibition is -5%. Then `c1cncc(-c2nc3ccccn3c2Nc2ccc3c(c2)OCCO3)c1`, with -1.86%; and `O=c1[nH]cnc2c1sc(=S)n2-c1ccccc1`, with 10.2%. As for `O=C1c2ccccc2C(=O)C1c1ccncc1`, the growth inhibition was 4.93%. For `COc1ccccc1-n1c(CNC(=O)c2ccco2)nnc1SCC(=O)Nc1nccs1`, the growth inhibition was -0.655%. Then `O=C(NCc1ccccc1)c1ccc(/C=N/O)nc1`, with -17.6%.

As for `C=CCOC(=O)COc1ccc2c(C)c(C)c(=O)oc2c1`, the growth inhibition was -17.9%. Then `CC1CCN(C(=O)c2cc(-c3ccccc3O)on2)CC1`, with -10.2%. As to `CCCCn1c(=O)cc(N2CCOCC2)[nH]c1=O`, the growth inhibition was -16.3%. As to `COC(=O)c1ccccc1NS(=O)(=O)c1cn(C)c(=O)n(C)c1=O`, the growth inhibition was -1.82%.
